In ChEMBL document CHEMBL1151956, “Sucutiniranes C-F, cassane-type diterpenes from Bowdichia nitida” (J Nat Prod, 2009):
Active and inactive are the calls of the source. No cut-off for these calls is given here.

Tests used:
[1] = tested on: HL-60; assay: Cytotoxicity against human HL60 cells at 50 uM after 48 hrs by MTT assay; assay type: functional, cell-based
[2] = tested on: MCF7; assay: Cytotoxicity against human MCF7 cells at 50 uM after 48 hrs by MTT assay; assay type: functional, cell-based
[3] = tested on: HCT-116; assay: Cytotoxicity against human HCT116 cells at 50 uM after 48 hrs by MTT assay; assay type: functional, cell-based
[4] = tested on: Plasmodium falciparum; assay: Antiplasmodial activity against Plasmodium falciparum 3D7; assay type: functional, organism-based
[5] = tested on: HL-60; assay: Cytotoxicity against human HL60 cells after 48 hrs by MTT assay; assay type: functional, cell-based; details: HL-60, 48 h
Procedure, shortened: (§1)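 Cells seeded in 96-well plates, HL-60 at 1 × 10^4 cells/well and HCT-116 and MCF-7 at 5 × 10^3 cells/well, then preincubated 24 h at 37 °C in humidified 5% CO2. Compounds were added at graded concentrations and incubated for 48 h at 37 °C. MTT (5 mg/mL) was added for 2 h, and formazan was dissolved in 10% SDS/0.01 N HCl. Absorbance was read at 550 and 700 nm. Triplicate wells were used, and IC50 was taken from percent living cells versus controls.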

[6] = tested on: MCF7; assay: Cytotoxicity against human MCF7 cells after 48 hrs by MTT assay; assay type: functional, cell-based; details: MCF7, 48 h; procedure, shortened: as §1
[7] = tested on: HCT-116; assay: Cytotoxicity against human HCT116 cells after 48 hrs by MTT assay; assay type: functional, cell-based; details: HCT-116, 48 h; procedure, shortened: as §1

Row | Compound | Activity [1] | Activity [2] | Activity [3] | Activity [4] | IC50 [5] [µM] | IC50 [6] [µM] | IC50 [7] [µM]
1 | CC(=O)O[C@H]1Cc2c(cc3occc3c2C)[C@@]2(C)CCCC(C)(C)[C@H]12 | inactive | inactive | inactive | inactive |  |  | 
2 | Cc1c2c(cc3occc13)[C@@]1(C)CCCC(C)(C)[C@@H]1C=C2 | inactive | inactive | inactive | inactive |  |  | 
3 | CC(=O)O[C@H]1C[C@H]2[C@@H](C)C3=CC(=O)O[C@@H]3C[C@@H]2[C@@]2(C)CCCC(C)(C)[C@H]12 [12-DEOXY-SUCUTINIRANE A] |  |  |  |  | 32 |  | 
4 | CC(=O)O[C@H]1C[C@H]2[C@@H](C)C3=CC(=O)O[C@]3(O)C[C@@H]2[C@@]2(C)CCCC(C)(C)[C@H]12 [SUCUTINIRANE A] |  |  |  |  | 14 |  | 
5 | CC(=O)O[C@H]1[C@H](O)[C@H]2[C@@H](C)c3ccoc3C[C@@H]2[C@@]2(C)CCCC(C)(C)[C@H]12 [Sucutinirane E] |  |  |  | inactive | 12 | 35 | 36
6 | CC(=O)O[C@H]1[C@H](O)[C@H]2C(C)(C)CCC[C@]2(C)[C@H]2Cc3occc3[C@H](C)[C@H]12 [Sucutinirane F] |  |  |  | inactive | 7.5 | 18 | 30
